Here are results for two compounds from ChEMBL document CHEMBL4396880, “Development of Small-Molecules Targeting Receptor Activator of Nuclear Factor-κB Ligand (RANKL)-Receptor Activator of Nuclear Factor-κB (RANK) Protein-Protein Interaction by Structure-Based Virtual Screening and Hit Optimization” (J Med Chem, 2019).

The target in data set [1] is T1, Tumor necrosis factor ligand superfamily member 11/11A (Mus musculus) (UniProt O35235+O35305). Description: Inhibition of RANKL-RANK protein-protein interaction in C57/BL6 mouse bone marrow macrophage assessed as suppression of M-CSF/mRANKL-induced osteoclastogenesis by measuring reduction in NFATc1 mRNA level measured after 3 days by Trizol-reagent-based qRT-PCR analysis. Summed up:
(§1)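 BMMs were treated with graded compound concentrations during RANKL-driven osteoclastogenesis. On day 3 of culture, NFATc1, TRAP and cathepsin K transcripts were quantified by real-time PCR.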
(In general: Quantitative PCR measures a nucleic acid by following its amplification.)

In data set [2] the target is T1, Tumor necrosis factor ligand superfamily member 11/11A (Mus musculus). Kind of data set: Inhibition of RANKL-RANK protein-protein interaction in C57/BL6 mouse bone marrow macrophage assessed as suppression of M-CSF/mRANKL-induced osteoclastogenesis by measuring reduction in TRAP mRNA level measured after 3 days by Trizol-reagent-based qRT-PCR analysis. In short, it runs like this:
as §1

For data set [3] the target is unchanged. Description: Inhibition of RANKL-RANK protein-protein interaction in C57/BL6 mouse bone marrow macrophage assessed as suppression of M-CSF/mRANKL-induced osteoclast differentiation by measuring decrease in multinucleated TRAP+ cells at 10 uM supplemented with fresh medium containing compounds every 2 days for 5 to 6 days by TRAP staining-based microscopic analysis relative to control. The data set is classed as cell-based. Summed up: (§2)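 Bone marrow macrophages were exposed to the test compound at the indicated concentrations for 5 days under M-CSF/RANKL stimulation. TRAP-positive multinucleated cells were then counted as the measure of osteoclast formation.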

Data set [4] shares this target. Description: Inhibition of RANKL-RANK protein-protein interaction in C57/BL6 mouse bone marrow macrophage assessed as suppression of M-CSF/mRANKL-induced osteoclast differentiation by measuring decrease in multinucleated TRAP+ cells at 5 uM supplemented with fresh medium containing compounds every 2 days for 5 to 6 days by TRAP staining-based microscopic analysis relative to control. The data set is classed as cell-based. In short, it runs like this:
as §2

Data set [5] shares this target. Kind of data set: (§3) Inhibition of RANKL-RANK protein-protein interaction in C57/BL6 mouse bone marrow macrophage assessed as suppression of M-CSF/mRANKL-induced osteoclast differentiation by measuring decrease in multinucleated TRAP+ cells supplemented with fresh medium containing compounds every 2 days for 5 to 6 days by TRAP staining-based microscopic analysis. The data set is classed as cell-based. Summed up:
as §2

The target in data set [6] is T2, Tumor necrosis factor ligand superfamily member 11/11A (Mus musculus, UniProt O35235+O35305).
T2 sequence (O35235 whole entry): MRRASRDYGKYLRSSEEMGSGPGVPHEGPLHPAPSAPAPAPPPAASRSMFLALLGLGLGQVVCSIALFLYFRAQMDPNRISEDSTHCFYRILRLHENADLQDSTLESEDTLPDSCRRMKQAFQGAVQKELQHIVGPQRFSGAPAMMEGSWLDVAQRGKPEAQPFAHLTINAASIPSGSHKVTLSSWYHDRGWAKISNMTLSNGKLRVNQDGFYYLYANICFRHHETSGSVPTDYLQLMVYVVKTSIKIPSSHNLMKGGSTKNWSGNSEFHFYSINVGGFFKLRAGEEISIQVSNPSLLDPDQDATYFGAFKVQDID
T2 sequence (O35305 whole entry): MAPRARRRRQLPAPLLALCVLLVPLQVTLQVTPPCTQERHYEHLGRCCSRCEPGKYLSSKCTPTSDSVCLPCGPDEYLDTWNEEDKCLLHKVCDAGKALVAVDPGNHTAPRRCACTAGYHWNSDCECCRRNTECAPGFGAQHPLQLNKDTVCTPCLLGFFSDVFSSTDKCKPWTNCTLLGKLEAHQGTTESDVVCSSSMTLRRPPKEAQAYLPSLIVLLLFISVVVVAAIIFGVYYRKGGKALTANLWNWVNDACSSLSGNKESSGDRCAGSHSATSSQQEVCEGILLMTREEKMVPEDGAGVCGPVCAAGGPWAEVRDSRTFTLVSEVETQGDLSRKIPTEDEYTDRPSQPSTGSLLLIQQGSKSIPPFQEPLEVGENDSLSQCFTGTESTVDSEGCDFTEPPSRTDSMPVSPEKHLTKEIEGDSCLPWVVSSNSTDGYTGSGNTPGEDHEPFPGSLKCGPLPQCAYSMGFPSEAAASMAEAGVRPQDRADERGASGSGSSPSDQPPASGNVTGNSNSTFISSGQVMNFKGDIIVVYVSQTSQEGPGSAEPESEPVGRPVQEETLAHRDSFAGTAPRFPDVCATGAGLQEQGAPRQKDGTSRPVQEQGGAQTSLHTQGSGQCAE
Described as §3. In kind it is cell-based. In short, it runs like this:
as §2

The target of data set [7] is T1, Tumor necrosis factor ligand superfamily member 11/11A (Mus musculus). Description: Inhibition of RANKL-RANK protein-protein interaction in C57/BL6 mouse bone marrow macrophage assessed as suppression of M-CSF/mRANKL-induced osteoclastogenesis by measuring reduction in TRAP activity at 5 uM measured after 3 days by colorimetric assay relative to control. In short, it runs like this: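 BMMs were incubated with the test compound at 5 μM, together with RANKL (50 ng/mL) and M-CSF (20 ng/mL), for 3 days. Osteoclastogenesis was then read out as tartrate-resistant acid phosphatase (TRAP) activity.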

For data set [8] the target is unchanged. Description: Inhibition of RANKL-RANK protein-protein interaction in C57/BL6 mouse bone marrow macrophage assessed as suppression of M-CSF/mRANKL-induced osteoclastogenesis by measuring reduction in cathepsin K mRNA level measured after 3 days by Trizol-reagent-based qRT-PCR analysis. Summed up:
as §1

The subject of another data set is BMDM. Description: Cytotoxicity against M-CSF-stimulated C57/BL6 mouse bone marrow macrophages assessed as reduction in cell viability up to 10 uM measured after 2 days by MTT assay. Particulars: 48 h. In kind it is cell-based.
In data set [9] the target is T3, Tumor necrosis factor ligand superfamily member 11 (Homo sapiens, UniProt O14788).
T3 sequence (O14788 whole entry): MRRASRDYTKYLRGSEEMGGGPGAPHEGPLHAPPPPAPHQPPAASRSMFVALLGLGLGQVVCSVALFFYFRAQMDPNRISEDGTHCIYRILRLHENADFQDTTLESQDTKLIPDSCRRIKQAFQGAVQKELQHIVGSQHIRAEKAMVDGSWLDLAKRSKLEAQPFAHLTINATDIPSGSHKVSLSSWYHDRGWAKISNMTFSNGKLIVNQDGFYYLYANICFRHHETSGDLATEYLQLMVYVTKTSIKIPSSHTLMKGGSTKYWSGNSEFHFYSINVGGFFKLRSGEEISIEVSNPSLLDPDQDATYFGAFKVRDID
Kind of data set: Binding affinity to human RANKL by surface plasmon resonance analysis. On the technique in general: In SPR one partner is held on a chip, and binding of the other changes the refractive index at the surface.

The target of data set [10] is T4, Tumor necrosis factor ligand superfamily member 11 (Homo sapiens) (UniProt O14788).
T4 sequence (whole entry): T3 sequence (O14788 whole entry)
Description: (§4) Inhibition of RANK binding to human RANKL measured after 1 h by surface plasmon resonance analysis.

The target in data set [11] is T3, Tumor necrosis factor ligand superfamily member 11. The description is as §4.
The target in data set [12] is T1, Tumor necrosis factor ligand superfamily member 11/11A (Mus musculus). Description: Inhibition of RANKL-RANK protein-protein interaction in C57/BL6 mouse bone marrow macrophage assessed as suppression of M-CSF/mRANKL-induced osteoclastogenesis by measuring reduction in cathepsin K mRNA level at 2.5 uM measured after 3 days by Trizol-reagent-based qRT-PCR analysis. In short, it runs like this:
as §1

Data set [13] can be described thus: Cytotoxicity against M-CSF-stimulated C57/BL6 mouse bone marrow macrophages assessed as cell viability at 10 uM measured after 2 days by MTT assay (reference value: 100%). The conditions noted are these: M-CSF-stimulated bone marrow macrophages (BMDM), read-out: Activity. The data set is classed as cell-based. A general note: Tetrazolium assays rely on reduction of a dye to a coloured formazan, in cell work by metabolically active cells.

Data set [14] concerns the target T1, Tumor necrosis factor ligand superfamily member 11/11A (Mus musculus). Description: Inhibition of RANKL-RANK protein-protein interaction in C57/BL6 mouse bone marrow macrophage assessed as suppression of M-CSF/mRANKL-induced osteoclast differentiation by measuring decrease in multinucleated TRAP+ cells at 5 uM supplemented with fresh medium containing compounds every 2 days for 5 to 6 days by TRAP staining-based microscopic analysis. In kind it is cell-based. Summed up: as §2

Data set [15] has the same target. Description: Inhibition of RANKL-RANK protein-protein interaction in C57/BL6 mouse bone marrow macrophage assessed as suppression of M-CSF/mRANKL-induced osteoclast differentiation by measuring decrease in nuclei size of F-actin ring formation at 5 uM supplemented with fresh medium containing compounds every 2 days for 5 to 6 days by rhodamine phalloidin/DAPI staining-based microscopic analysis. In kind it is protein assay.

Data set [16] has the same target. Kind of data set: Inhibition of RANKL-RANK protein-protein interaction in C57/BL6 mouse bone marrow macrophage assessed as suppression of M-CSF/mRANKL-induced osteoclast differentiation by measuring decrease in nuclei number of F-actin ring formation at 5 uM supplemented with fresh medium containing compounds every 2 days for 5 to 6 days by rhodamine phalloidin/DAPI staining-based microscopic analysis. In kind it is protein assay.

A further data set addresses Tumor necrosis factor (Homo sapiens, UniProt P01375). Kind of data set: Binding affinity to human TNFalpha by surface plasmon resonance analysis.
In data set [17] the target is T1, Tumor necrosis factor ligand superfamily member 11/11A (Mus musculus). Kind of data set: Inhibition of RANKL-RANK protein-protein interaction in C57/BL6 mouse bone marrow macrophage assessed as suppression of M-CSF/mRANKL-induced bone resorption at 1 to 5 uM measured after 2 days by toluidine blue staining-based confocal microscopic analysis.
The target is the same in data set [18]. Description: Inhibition of RANKL-RANK protein-protein interaction in C57/BL6 mouse bone marrow macrophage assessed as suppression of M-CSF/mRANKL-induced osteoclastogenesis by measuring reduction in TRAP mRNA level at 2.5 uM measured after 3 days by Trizol-reagent-based qRT-PCR analysis. Summed up: as §1
For data set [19] the target is unchanged. Kind of data set: Inhibition of RANKL-RANK protein-protein interaction in C57/BL6 mouse bone marrow macrophage assessed as suppression of M-CSF/mRANKL-induced osteoclastogenesis by measuring reduction in NFATc1 mRNA level at 2.5 uM measured after 3 days by Trizol-reagent-based qRT-PCR analysis. In short, it runs like this:
as §1

Data set [20] shares this target. Kind of data set: Inhibition of RANKL-RANK protein-protein interaction in C57/BL6 mouse bone marrow macrophage assessed as suppression of M-CSF/mRANKL-induced osteoclastogenesis by measuring reduction in NFATc1 expression measured after 3 days by Western blot analysis.
Data set [21] shares this target. Description: Inhibition of RANKL-RANK protein-protein interaction in C57/BL6 mouse bone marrow macrophage assessed as suppression of M-CSF/mRANKL-induced osteoclastogenesis by measuring reduction in c-fos expression measured after 3 days by Western blot analysis.

Each structure is given as a SMILES string. Active and inactive are the calls of the source. The calls are words filed in the database; no cut-off is given here.

Sequence of Tumor necrosis factor (P01375 whole entry): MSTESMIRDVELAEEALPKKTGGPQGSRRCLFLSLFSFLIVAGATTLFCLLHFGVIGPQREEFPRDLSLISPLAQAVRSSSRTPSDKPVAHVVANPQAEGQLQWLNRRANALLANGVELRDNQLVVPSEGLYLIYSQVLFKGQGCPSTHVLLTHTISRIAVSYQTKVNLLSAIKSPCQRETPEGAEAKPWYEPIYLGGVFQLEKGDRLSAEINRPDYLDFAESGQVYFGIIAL

With `Cc1cccc(C)c1NC(=O)C(Cc1c[nH]c2ccccc12)NC(=O)OCc1ccccc1` (racemic), the inhibition result in data set [1] is “Dose-dependent effect”; in data set [2], “Dose-dependent effect”; in [3], 93.3%; in data set [4], 50%; in data set [5], “Dose-dependent effect”; in data set [7], 54.9 to 68.4%. Besides, the inhibition entry in [8] and in data set [10] was “Dose-dependent effect” each time. The values for the IC50 in [6] and in data set [11] were 6.6 µM and 26.2 µM, respectively. For the same compound, in the data set with BMDM, the Activity entry is reported as “Non-Toxic”. This compound came in with a Kd in data set [9] of 9.8 µM.

Consider `Cc1cccc(C)c1NC(=O)C(Cc1c[nH]c2ccccc12)NCCCc1ccccc1` (racemic), for which the inhibition entry in data set [5] is “Dose-dependent effect”; in data set [7], 92.9%; in data set [14], 100%; in data set [15], “Dose-dependent effect”; in data set [16], “Dose-dependent effect”; in data set [20], “Dose-dependent effect”. Further, in [21], the inhibition entry is “Dose-dependent effect”. In addition, the inhibition entry in [12], in data set [17], in [18] and in data set [19] was “Active” each time. For the same compound, the Kd in [9] is 0.614 µM; on Tumor necrosis factor, 93.6 µM. The viability at 48 h, 10 µM in data set [13] worked out at 110%.

What is called inhibition is how much of the control response was suppressed. What is called IC50 is the concentration that gives 50% inhibition. The Kd is a measure of binding affinity in units of concentration.
